Active and inactive are the calls of the source. The rule behind the calls is not given here. Square brackets hold non-standard residues; d marks the D form. Peptide text beside a SMILES is read from it. * marks the point of attachment. ξ: configuration not given here. Boc = CC(C)(C)OC(=O)*; ξV = CC(C)C(N)C(=O)O
What was measured:
[1] = test system: Chlamydia trachomatis; assay: (§1) Antibacterial activity against Chlamydia trachomatis D/UW-3/Cx strain infected in mouse McCoy cells assessed as inclusion forming units at 100 uM treated 16 hrs post infection measured at 44 hrs post-infection by Evan's blue staining based-confocal microscopic analysis (reference value: 62 +/- 8.5 10^5U/mL); type: functional
[2] = test system: Chlamydia pecorum; assay: as §1, with “pecorum IPA ATCC VR629” for “trachomatis D/UW-3/Cx strain”, “342.55646” for “62”, “6.53872” for “8.5”; type: functional
[3] = test system: Chlamydia trachomatis 434/Bu; assay: (§2) Potency index, ratio of JO146 IC50 to compound IC50 for inhibition of recombinant chlamydia trachomatis serovar L2 434/Bu/ATCC VR-902B HtrA expressed in Escherichia coli BL21(DE3) using MeOCoum-ENLHLPLPIIF-NH-DNP as fluorescent mimotope preincubated for 20 mins followed by mimotope addition in presence of fluorophore 7-methoxycoumarin-4-acetic acid by plate reader based fluorescence assay
[4] = target: T1, Neutrophil elastase (Homo sapiens, UniProt P08246); assay: Inhibition of human neutrophil elastase using AAPV-pNA as substrate preincubated for 15 mins followed by substrate addition and measured every 15 secs for 5 mins
T1 sequence (P08246 whole entry): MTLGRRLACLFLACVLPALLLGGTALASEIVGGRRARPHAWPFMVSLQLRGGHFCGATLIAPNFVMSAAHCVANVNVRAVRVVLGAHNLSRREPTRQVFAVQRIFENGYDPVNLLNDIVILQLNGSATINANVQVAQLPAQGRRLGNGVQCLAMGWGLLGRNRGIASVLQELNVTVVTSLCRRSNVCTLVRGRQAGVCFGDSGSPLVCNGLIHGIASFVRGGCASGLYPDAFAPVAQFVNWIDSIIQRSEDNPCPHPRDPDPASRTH
How it was run: (§3)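 Enzyme and inhibitor (in DMSO) were preincubated at 37 °C for 15 min in 0.10 M Tris-HCl, pH 8.1, with 0.02 M CaCl₂. The pNA substrate was added to start the reaction. A405 was monitored every 15 s over 5 min at 37 °C. Runs were in triplicate, and inhibition was expressed as percent enzyme activity remaining.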

[5] = as §2, with “Inhibition” for “Potency index, ratio of JO146 IC50 to compound IC50 for inhibition”; set-up: species or system Chlamydia trachomatis 434/Bu
[6] = Inhibition of bovine pancreas chymotrypsin using AAPF-pNA as substrate preincubated for 15 mins followed by substrate addition and measured every 15 secs for 5 mins; set-up: species or system Bos taurus; how it was run: as §3
[7] = target: Trypsin (Homo sapiens, UniProt P07477+P07478+P35030); assay: Inhibition of human trypsin using Nalpha-benzoyl-DL-R-pNA as substrate preincubated for 15 mins followed by substrate addition and measured every 15 secs for 5 mins; type: protein assay; how it was run: as §3
[8] = test system: Chlamydia pecorum; assay: Antibacterial activity against Chlamydia pecorum IPA ATCC VR629 infected in mouse McCoy cells assessed as reduction in inclusion forming units at 100 uM treated 16 hrs post infection measured at 44 hrs post-infection by Evan's blue staining based-confocal microscopic analysis (reference value: 342.55646 +/- 6.53872 10^5U/mL); type: functional
[9] = Inhibition of chlamydia trachomatis HtrA using MCA-ENLHLPLPIIF-DNP as substrate by FRET or pNA assay
How it was run: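 Recombinant CtHtrA at 0.5 mg/mL stock, preincubated with inhibitor in DMSO in 50 mM Tris/20 mM MgCl2, pH 7.0, for 20 min at 37 °C. Reaction started with quenched fluorescent peptide (methoxycoumarin fluorophore, DNP quencher; 1 mg/mL stock in 50% isopropanol). Fluorescence read immediately at ex 340/em 405 nm over 50 cycles.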

[10] = test system: Chlamydia trachomatis; assay: as §1, with “trachomatis D/UW-3/Cx infected in” for “trachomatis D/UW-3/Cx strain infected in”, “assessed as reduction in inclusion forming” for “assessed as inclusion forming”; type: functional
[11] = test system: Chlamydia trachomatis 434/Bu; assay: Activation of recombinant chlamydia trachomatis serovar L2 434/Bu/ATCC VR-902B HtrA expressed in Escherichia coli BL21(DE3) using MeOCoum-ENLHLPLPIIF-NH-DNP as fluorescent mimotope at <50 uM preincubated for 20 mins followed by mimotope addition in presence of fluorophore 7-methoxycoumarin-4-acetic acid by plate reader based fluorescence assay

Ratio IC50 [3]	IC50 [5] [µM]	Activity [11]	SMILES	Activity [1] [×10⁵ U/mL]	Activity [2] [×10⁵ U/mL]	IC50 [4] [µM]	IC50 [6] [µM]	IC50 [7] [µM]	Activity [8] [log10CFU]	IC50 [9] [µM]	Activity [10] [log10CFU]
inactive	> 500	–	CCC(=O)C(=O)C(NC(=O)[C@@H]1CCCN1C(=O)[C@@H](NC(=O)OC(C)(C)C)C(C)C)C(C)C (mixture of isomers)	57	351	4.71	> 500	> 500	–	–	–
1.06	321	–	CC(C)C(NC(=O)[C@@H]1CCCN1C(=O)[C@@H](NC(=O)OC(C)(C)C)C(C)C)C(=O)c1nc2ccccc2s1 (mixture of isomers)	2.539	0.04744	2.6	> 500	> 500	4	–	–
–	–	–	CC(C)C(NC(=O)[C@@H]1CCCN1C(=O)[C@H](C)NC(=O)OC(C)(C)C)P(=O)(Oc1ccccc1)Oc1ccccc1 (stereo not given in full)	–	–	–	–	–	–	47.2	–
inactive	> 500	–	CCCC(NC(=O)[C@@H]1CCCN1C(=O)[C@@H](NC(=O)OC(C)(C)C)C(C)C)C(=O)c1nccs1 (stereo not given in full)	–	–	> 150	> 500	> 500	–	–	–
inactive	> 500	–	CC(=O)C(=O)C(NC(=O)[C@@H]1CCCN1C(=O)[C@@H](NC(=O)OC(C)(C)C)C(C)C)C(C)C (mixture of isomers)	86	–	1.35	> 500	> 500	–	–	–
inactive	> 500	–	CC(C)C(NC(=O)[C@@H]1CCCN1C(=O)[C@@H](NC(=O)OC(C)(C)C)C(C)C)C(=O)C(N)=O (stereo not given in full)	29.07	–	–	–	–	–	–	–
inactive	> 500	–	CC(C)C(NC(=O)[C@@H]1CCCN1C(=O)[C@@H](NC(=O)OC(C)(C)C)C(C)C)C(=O)N(C)C1CC1 (stereo not given in full)	8.3844	–	–	–	–	–	–	–
inactive	> 500	–	CC(C)C(CO)NC(=O)[C@@H]1CCCN1C(=O)[C@@H](NC(=O)OC(C)(C)C)C(C)C (mixture of isomers)	34.6007	–	–	–	–	–	–	–
inactive	> 500	–	CC(C)C(NC(=O)[C@@H]1CCCN1C(=O)[C@@H](NC(=O)OC(C)(C)C)C(C)C)C(=O)N(C)C (stereo partly drawn) (Boc-Val-Pro-[ξV]-NMe2)	30.9343	–	–	–	–	–	–	–
–	> 500	Active	CC(C)C(NC(=O)[C@@H]1CCCN1C(=O)[C@@H](NC(=O)OC(C)(C)C)C(C)C)B(O)O (stereo not given in full)	0.09939	–	–	–	–	–	–	3
inactive	> 500	–	CC(C)C(NC(=O)[C@@H]1CCCN1C(=O)[C@@H](NC(=O)OC(C)(C)C)C(C)C)C(=O)c1nccs1 (mixture of isomers)	33.1	1.983	–	–	–	–	–	–
inactive	> 500	–	CCN(C)C(=O)C(NC(=O)[C@@H]1CCCN1C(=O)[C@@H](NC(=O)OC(C)(C)C)C(C)C)C(C)C (stereo not given in full)	34.5497	–	–	–	–	–	–	–
inactive	> 500	–	CCC(C)C(NC(=O)[C@@H]1CCCN1C(=O)[C@@H](NC(=O)OC(C)(C)C)C(C)(C)C)C(=O)c1nc2ccccc2s1 (mixture of isomers)	2.829	0.2193	4.83	> 500	> 500	–	–	–
inactive	> 500	–	CC(C)C(NC(=O)[C@@H]1CCCN1C(=O)[C@@H](NC(=O)OC(C)(C)C)C(C)C)C(=O)C(=O)C1CC1 (mixture of isomers)	55.0347	–	–	> 500	> 500	–	–	–
inactive	> 500	–	C=CCN(C)C(=O)C(NC(=O)[C@@H]1CCCN1C(=O)[C@@H](NC(=O)OC(C)(C)C)C(C)C)C(C)C (stereo not given in full)	36.2553	–	–	–	–	–	–	–

SMILES	Ratio IC50 [3]	IC50 [5] [µM]	Activity [11]	Activity [1] [×10⁵ U/mL]	Activity [2] [×10⁵ U/mL]	IC50 [4] [µM]	IC50 [6] [µM]	IC50 [7] [µM]	Activity [8] [log10CFU]	IC50 [9] [µM]	Activity [10] [log10CFU]
CCC(C)C(NC(=O)[C@@H]1CCCN1C(=O)[C@@H](NC(=O)OC(C)(C)C)C(C)C)P(=O)(Oc1ccccc1)Oc1ccccc1 (mixture of isomers)	20	18.4	–	0.09231	43.9246	0.36	38.5	> 500	–	–	–
CCC[C@H](NC(=O)OC(C)(C)C)C(=O)N1CCC[C@H]1C(=O)NC(C(C)C)P(=O)(Oc1ccccc1)Oc1ccccc1 (mixture of isomers)	–	56	–	17.0963	219.8	0.45	> 500	> 500	–	–	–
CCCC(NC(=O)[C@@H]1CCCN1C(=O)[C@@H](NC(=O)OC(C)(C)C)C(C)C)P(=O)(Oc1ccccc1)Oc1ccccc1 (mixture of isomers)	inactive	> 500	–	1.49	0.4583	0.68	> 500	> 500	–	–	–
CC[C@H](C)[C@H](NC(=O)OC(C)(C)C)C(=O)N1CCC[C@H]1C(=O)NC(C(C)C)P(=O)(Oc1ccccc1)Oc1ccccc1 (mixture of isomers)	14.3	25	–	0.5089	10.8851	0.4	> 500	> 500	–	–	–
CC(C)[C@H](NC(=O)OC(C)(C)C)C(=O)N1CCC[C@H]1C(=O)NC(C(C)(C)C)P(=O)(Oc1ccccc1)Oc1ccccc1 (mixture of isomers)	inactive	> 500	–	0.217	5.344	> 500	> 500	> 500	–	–	–
CC(C)C(NC(=O)[C@@H]1CCCN1C(=O)[C@@H](NC(=O)OC(C)(C)C)C(C)C)P(=O)(Oc1ccccc1)Oc1ccccc1 (stereo not given in full)	–	13 to 351	–	0.00434	–	0.83	> 500	> 500	–	12.5	–
CCC(C)C(NC(=O)[C@@H]1CCCN1C(=O)[C@@H](NC(=O)OC(C)(C)C)C(C)(C)C)P(=O)(Oc1ccccc1)Oc1ccccc1 (mixture of isomers)	inactive	> 500	–	0.1099	0.2042	2.35	0.53	> 500	–	–	–
CC(C)C(NC(=O)[C@@H]1CCCN1C(=O)[C@@H](NC(=O)OC(C)(C)C)C(C)(C)C)P(=O)(Oc1ccccc1)Oc1ccccc1 (mixture of isomers)	33.3	9.3	–	0.01548	0.03388	0.68	> 500	> 500	–	–	–
CCC(C)C(NC(=O)[C@@H]1CCCN1C(=O)[C@@H](NC(=O)OC(C)(C)C)[C@@H](C)CC)P(=O)(Oc1ccccc1)Oc1ccccc1 (mixture of isomers)	–	86	–	0.1134	0.3958	0.84	1.28	> 500	–	–	–

Source: ChEMBL document CHEMBL4393742, “Structure-activity analysis of peptidic Chlamydia HtrA inhibitors” (Bioorg Med Chem, 2019)
